Test results reported in ChEMBL document CHEMBL2331482, “Synthesis of some new 2-(3-pyridyl)-4,5-disubstituted thiazoles as potent antimicrobial agents” (2013).
Values after ≈ are worked out from the molar mass of the structure shown. Active and inactive are the calls of the source. No cut-off for these calls is given here.

Legend:
Type in all cases: functional
[1] = test system: Staphylococcus epidermidis; assay: Antibacterial activity against Staphylococcus epidermidis RCMB 010024 assessed as growth inhibition after 24 hrs by twofold serial dilution method; settings: RCMB 010024, 24 h
In short: (§1)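 Broth microdilution in Müller–Hinton broth, 96-well plates. Only compounds giving disc-diffusion zones >10 mm were tested. DMF stocks (1000 µg/mL) were diluted twofold to a final 500–0.007 µg/mL, with about 10^6 CFU/mL bacteria. Sealed plates ran 24 h at 37 °C in a humid chamber. MIC was the lowest concentration with no visible turbidity. DMF and uninoculated-medium controls were included.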

Klebsiella pneumoniae = assay: Antibacterial activity against Klebsiella pneumoniae RCMB 010093 assessed as growth inhibition after 24 hrs by twofold serial dilution method; in short: as §1
Aspergillus clavatus = assay: Antifungal activity against Aspergillus clavatus RCMB 02593 assessed as growth inhibition after 48 hrs by twofold serial dilution method; settings: RCMB 02593, 48 h
In short: (§2)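 Fungi were tested by microdilution in Sabouraud liquid medium. Only compounds with disc-diffusion zones >10 mm went on to this test. DMF stocks (1000 µg/mL) were serially diluted twofold to 500–0.007 µg/mL. Sealed plates were held 48 h at 25 °C in a humid chamber. MIC was the lowest concentration without visible turbidity. DMF and uninoculated-medium controls ran in parallel.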

Talaromyces marneffei = assay: Antifungal activity against Penicillium marneffei RCMB 01267 assessed as growth inhibition after 48 hrs by twofold serial dilution method; settings: RCMB 01267, 48 h; in short: as §2
Neisseria gonorrhoeae = assay: Antibacterial activity against Neisseria gonorrhoeae RCMB 010076 assessed as growth inhibition after 24 hrs by twofold serial dilution method; in short: as §1
Streptococcus pyogenes = assay: Antibacterial activity against Streptococcus pyogenes RCMB 010015 assessed as growth inhibition after 24 hrs by twofold serial dilution method; in short: as §1
Aspergillus fumigatus = assay: Antifungal activity against Aspergillus fumigatus RCMB 02564 assessed as growth inhibition after 48 hrs by twofold serial dilution method; settings: RCMB 02564, 48 h; in short: as §2
Geotrichum candidum = assay: Antifungal activity against Geotricum candidum RCMB 05096 assessed as growth inhibition after 48 hrs by twofold serial dilution method; settings: RCMB 05096, 48 h; in short: as §2
Pseudomonas aeruginosa = assay: Antibacterial activity against Pseudomonas aeruginosa RCMB 010043 assessed as growth inhibition after 24 hrs by twofold serial dilution method; in short: as §1
Candida albicans = assay: Antifungal activity against Candida albicans RCMB 05035 assessed as growth inhibition after 48 hrs by twofold serial dilution method; in short: as §2
Enterococcus faecalis = assay: Antibacterial activity against Enterococcus faecalis RCMB 010068 assessed as growth inhibition after 24 hrs by twofold serial dilution method; in short: as §1
Bacillus subtilis = assay: Antibacterial activity against Bacillus subtilis RCMB 010063 assessed as growth inhibition after 24 hrs by twofold serial dilution method; settings: RCMB 010063, 24 h; in short: as §1
Proteus vulgaris = assay: Antibacterial activity against Proteus vulgaris RCMB 010085 assessed as growth inhibition after 24 hrs by twofold serial dilution method; in short: as §1
Shigella flexneri = assay: Antibacterial activity against Shigella flexneri RCMB 0100542 assessed as growth inhibition after 24 hrs by twofold serial dilution method; in short: as §1
Staphylococcus aureus = assay: Antibacterial activity against Staphylococcus aureus RCMB 010027 assessed as growth inhibition after 24 hrs by twofold serial dilution method; settings: RCMB 010027, 24 h; in short: as §1

Structure (SMILES)	MIC [1] [µg/mL]	MIC (Klebsiella pneumoniae; RCMB 010093, 24 h) [µg/mL]	MIC (Aspergillus clavatus) [µg/mL]	MIC (Talaromyces marneffei) [µg/mL]	MIC (Neisseria gonorrhoeae; RCMB 010076, 24 h) [µg/mL]	MIC (Aspergillus fumigatus) [µg/mL]	MIC (Geotrichum candidum) [µg/mL]	MIC (Candida albicans; RCMB 05035, 48 h) [µg/mL]	MIC (Enterococcus faecalis; RCMB 010068, 24 h) [µg/mL]	MIC (Bacillus subtilis) [µg/mL]	MIC (Proteus vulgaris; RCMB 010085, 24 h) [µg/mL]	MIC (Shigella flexneri; RCMB 0100542, 24 h) [µg/mL]	MIC (Staphylococcus aureus) [µg/mL]	MIC (Neisseria gonorrhoeae)	MIC (Streptococcus pyogenes)	MIC (Pseudomonas aeruginosa)	MIC (Shigella flexneri)	other results
Cc1nc(-c2cccnc2)sc1C(=O)/C=C/c1ccccc1[N+](=O)[O-]	0.97 (≈ 2.76 µM)	0.97 (≈ 2.76 µM)	31.2 (≈ 88.9 µM)	15.8 (≈ 45.1 µM)	125 (≈ 356 µM)	7.81 (≈ 22.2 µM)	7.81 (≈ 22.2 µM)	31.2 (≈ 88.9 µM)	62.5 (≈ 178 µM)	0.97 (≈ 2.76 µM)	7.81 (≈ 22.2 µM)	7.81 (≈ 22.2 µM)	3.9 (≈ 11.1 µM)	–	–	–	–	MIC (Streptococcus pyogenes; RCMB 010015, 24 h): 62.5 µg/mL (≈ 178 µM); MIC (Pseudomonas aeruginosa; RCMB 010043, 24 h): 125 µg/mL (≈ 356 µM)
Cc1nc(-c2cccnc2)sc1C(=O)/C=C/c1ccc(Cl)cc1	31.2 (≈ 91.7 µM)	31.2 (≈ 91.7 µM)	125 (≈ 367 µM)	62.5 (≈ 183 µM)	–	62.5 (≈ 183 µM)	31.2 (≈ 91.7 µM)	250 (≈ 733 µM)	–	31.2 (≈ 91.7 µM)	62.5 (≈ 183 µM)	–	62.5 (≈ 183 µM)	inactive	inactive	inactive	inactive	MIC (Enterococcus faecalis): inactive
Cc1nc(-c2cccnc2)sc1C(=O)/C=C/c1ccccc1	31.2 (≈ 102 µM)	62.5 (≈ 204 µM)	125 (≈ 408 µM)	125 (≈ 408 µM)	–	125 (≈ 408 µM)	62.5 (≈ 204 µM)	500 (≈ 1630 µM)	500 (≈ 1630 µM)	31.2 (≈ 102 µM)	62.5 (≈ 204 µM)	125 (≈ 408 µM)	62.5 (≈ 204 µM)	inactive	inactive	inactive	–	–
Cc1csc(-c2cccnc2)n1	0.97 (≈ 5.5 µM)	1.95 (≈ 11.1 µM)	15.6 (≈ 88.7 µM)	3.9 (≈ 22.1 µM)	62.5 (≈ 355 µM)	7.81 (≈ 44.3 µM)	1.95 (≈ 11.1 µM)	31.2 (≈ 177 µM)	31.2 (≈ 177 µM)	1.95 (≈ 11.1 µM)	3.9 (≈ 22.1 µM)	3.9 (≈ 22.1 µM)	0.97 (≈ 5.5 µM)	–	–	–	–	MIC (Streptococcus pyogenes; RCMB 010015, 24 h): 15.6 µg/mL (≈ 88.7 µM); MIC (Pseudomonas aeruginosa; RCMB 010043, 24 h): 125 µg/mL (≈ 709 µM)
C[C@@H]1[C@H](O)[C@@H](C)/C=C/C=C/C=C/C=C/C=C/C=C/C=C/[C@H](O[C@@H]2O[C@H](C)[C@@H](O)[C@H](N)[C@@H]2O)C[C@@H]2O[C@](O)(C[C@@H](O)C[C@@H](O)[C@H](O)CC[C@@H](O)C[C@@H](O)CC(=O)O[C@H]1C)C[C@H](O)[C@H]2C(=O)O [AMPHOTERICIN B]	–	–	1.95 (≈ 2.11 µM)	1.95 (≈ 2.11 µM)	–	0.97 (≈ 1.05 µM)	0.48 (≈ 0.519 µM)	0.24 (≈ 0.26 µM)	–	–	–	–	–	–	–	–	–	–

Further lines, with some results ahead:

MIC [1] [µg/mL]	MIC (Klebsiella pneumoniae; RCMB 010093, 24 h) [µg/mL]	MIC (Aspergillus clavatus) [µg/mL]	MIC (Talaromyces marneffei) [µg/mL]	MIC (Neisseria gonorrhoeae; RCMB 010076, 24 h) [µg/mL]	MIC (Aspergillus fumigatus) [µg/mL]	MIC (Geotrichum candidum) [µg/mL]	MIC (Candida albicans; RCMB 05035, 48 h) [µg/mL]	MIC (Enterococcus faecalis; RCMB 010068, 24 h) [µg/mL]	MIC (Bacillus subtilis) [µg/mL]	MIC (Proteus vulgaris; RCMB 010085, 24 h) [µg/mL]	MIC (Shigella flexneri; RCMB 0100542, 24 h) [µg/mL]	MIC (Staphylococcus aureus) [µg/mL]	MIC (Neisseria gonorrhoeae)	MIC (Streptococcus pyogenes)	MIC (Pseudomonas aeruginosa)	MIC (Shigella flexneri)	Structure (SMILES)	other results
15.6 (≈ 44.6 µM)	62.5 (≈ 178 µM)	62.5 (≈ 178 µM)	62.5 (≈ 178 µM)	500 (≈ 1430 µM)	31.2 (≈ 89.2 µM)	31.2 (≈ 89.2 µM)	250 (≈ 713 µM)	250 (≈ 713 µM)	15.6 (≈ 44.6 µM)	31.2 (≈ 89.2 µM)	62.5 (≈ 178 µM)	15.6 (≈ 44.6 µM)	–	inactive	inactive	–	COc1ccc(C2CC(c3sc(-c4cccnc4)nc3C)=NN2)cc1 (stereo not given)	–
62.5 (≈ 195 µM)	–	62.5 (≈ 195 µM)	250 (≈ 780 µM)	–	125 (≈ 390 µM)	62.5 (≈ 195 µM)	–	125 (≈ 390 µM)	62.5 (≈ 195 µM)	–	–	125 (≈ 390 µM)	inactive	inactive	inactive	inactive	Cc1nc(-c2cccnc2)sc1C1=NNC(c2ccccc2)C1 (stereo not given)	MIC (Klebsiella pneumoniae): inactive; MIC (Candida albicans): inactive; MIC (Proteus vulgaris): inactive
62.5 (≈ 176 µM)	–	125 (≈ 352 µM)	250 (≈ 704 µM)	–	125 (≈ 352 µM)	125 (≈ 352 µM)	–	125 (≈ 352 µM)	62.5 (≈ 176 µM)	–	–	125 (≈ 352 µM)	inactive	inactive	inactive	inactive	Cc1nc(-c2cccnc2)sc1C1=NNC(c2ccc(Cl)cc2)C1 (stereo not given)	MIC (Klebsiella pneumoniae): inactive; MIC (Candida albicans): inactive; MIC (Proteus vulgaris): inactive
